The target of series [1] is T1, Adenosine kinase (Homo sapiens, UniProt P55263). Description: Drug metabolism in human HCT116 cells assessed as ADK-mediated compound phosphorylation level per 5x10^5 cells at 10 umol/L after 1 hr by UPLC-MS/MS analysis. It counts as ADME, cell-based. Conditions: 10 µM. In short, it runs like this:
(§1)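 BJ (normal) and HCT116 (malignant) cells exposed to nucleoside at 1 or 10 μmol/L for 1 or 3 h. Intracellular nucleoside and its monophosphate quantified against synthetic monophosphate standards. Values given as pmol per 5 × 10^5 cells.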

Series [2] has as its target T1, Adenosine kinase. Description: Drug metabolism in human BJ cells assessed as ADK-mediated compound phosphorylation level per 5x10^5 cells at 1 umol/L after 3 hrs by UPLC-MS/MS analysis. It counts as ADME, cell-based. Conditions: 1 µM. In short, it runs like this: as §1
The target in series [3] is T1, Adenosine kinase. Kind of series: Drug metabolism in human HCT116 cells assessed as ADK-mediated compound phosphorylation level per 5x10^5 cells at 10 umol/L after 3 hrs by UPLC-MS/MS analysis. It counts as ADME, cell-based. The settings on record: 10 µM. In short, it runs like this: as §1
The target of series [4] is T1, Adenosine kinase. Description: Drug metabolism in human BJ cells assessed as ADK-mediated compound phosphorylation level per 5x10^5 cells at 10 umol/L after 3 hrs by UPLC-MS/MS analysis. It counts as ADME, cell-based. The settings on record: 10 µM. In a few lines: as §1
Series [5] deals with T1, Adenosine kinase. Description: Drug metabolism in human HCT116 cells assessed as ADK-mediated compound phosphorylation level per 5x10^5 cells at 1 umol/L after 3 hrs by UPLC-MS/MS analysis. It counts as ADME, cell-based. The settings on record: 1 µM. In short, it runs like this: as §1
The target in series [6] is T1, Adenosine kinase. Description: Drug metabolism in human BJ cells assessed as ADK-mediated compound phosphorylation level per 5x10^5 cells at 10 umol/L after 1 hr by UPLC-MS/MS analysis. The settings on record: 10 µM. It counts as ADME, cell-based. In a few lines: as §1
Series [7] has as its target T1, Adenosine kinase. Kind of series: Drug metabolism in human HCT116 cells assessed as ADK-mediated compound phosphorylation level per 5x10^5 cells at 1 umol/L after 1 hr by UPLC-MS/MS analysis. Conditions: 1 µM. It counts as ADME, cell-based. In a few lines: as §1
Series [8] concerns the target T1, Adenosine kinase. Kind of series: Drug metabolism in human BJ cells assessed as ADK-mediated compound phosphorylation level per 5x10^5 cells at 1 umol/L after 1 hr by UPLC-MS/MS analysis. It counts as ADME, cell-based. The settings on record: 1 µM. In short, it runs like this:
as §1

Series [9] concerns DNA. Kind of series: Induction of DNA damage in human U2OS cells transfected with 53BP1-GFP fusion gene assessed as increase in number of foci per nucleus measured at 1 hr intervals for 11 hrs by fluorescence-based assay. It counts as functional, cell-based. In a few lines:
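U2OS osteosarcoma reporter line stably expressing 53BP1-GFP treated up to 11 h, with etoposide as the double-strand-break reference. 53BP1 foci in nuclei imaged by confocal microscopy (40× objective).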

Active and inactive are the calls of the source. The rule behind the calls is not given here.

T1 sequence (P55263 whole entry): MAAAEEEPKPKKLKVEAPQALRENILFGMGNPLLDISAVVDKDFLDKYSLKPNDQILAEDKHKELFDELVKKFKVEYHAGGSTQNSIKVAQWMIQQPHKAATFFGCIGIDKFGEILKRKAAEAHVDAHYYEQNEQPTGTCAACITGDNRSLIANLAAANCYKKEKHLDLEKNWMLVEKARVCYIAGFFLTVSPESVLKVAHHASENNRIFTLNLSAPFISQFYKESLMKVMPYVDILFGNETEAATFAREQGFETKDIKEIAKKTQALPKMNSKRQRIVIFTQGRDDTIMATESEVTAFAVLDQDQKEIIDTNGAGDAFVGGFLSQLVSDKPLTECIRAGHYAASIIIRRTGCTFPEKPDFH

On to `Cc1ncnc2c1c1c(ccn1C)n2[C@@H]1O[C@H](COP(=O)([O-])O)[C@@H](O)[C@H]1O.[Na+]`, for which the Drug metabolism stood at 8868.83 pmol in series [1]; 332.63 pmol in series [2]; 12049.83 pmol in [3]; 5041.67 pmol in series [4]; 1079.19 pmol in [5]; 1531.57 pmol in series [6]. Also, the Drug metabolism was found to be 466.96 pmol in series [7] and 220.92 pmol in series [8].
Consider `COc1cc([C@@H]2c3cc4c(cc3[C@@H](O[C@@H]3O[C@@H]5CO[C@@H](C)O[C@H]5[C@H](O)[C@H]3O)[C@H]3COC(=O)[C@H]23)OCO4)cc(OC)c1O`, for which, in series [9], the result was Active.
For the compound `Cc1ncnc2c1c1occc1n2[C@@H]1O[C@H](COP(=O)([O-])O)[C@@H](O)[C@H]1O.[Na+]`, the Drug metabolism is reported as 9531.67 pmol in series [1]; 241.05 pmol in series [2]; 12533.33 pmol in [3]; 4920.41 pmol in series [4]; 1167.4 pmol in [5]; 4488.64 pmol in series [6]. Moreover, the Drug metabolism in series [7] was 511.81 pmol; in series [8], 223.51 pmol.
